Reference: PMC11302324 (RSC Advances, 2024)

Assays:
[1] = test system: hepatocellular carcinoma (HepG-2); assay: In vitro cytotoxicity, MTT assay; format: cell-based; conditions: Homo sapiens, HepG2, read-out: In vitro cytotoxicity IC50 HePG2
Summary of the method: (§1)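 Cells seeded at 1×10^5 cells per ml and grown 24 h at 37 °C to a monolayer, then washed twice. Two-fold dilutions of test compound in RPMI with 2% serum; medium-only control wells; doxorubicin positive control. Morphology checked, then MTT stock (5 mg ml⁻¹ in PBS) added and incubated 1-5 h (37 °C, 5% CO₂). Formazan dissolved in DMSO; OD 560 nm minus 620 nm; mean of three determinations; one-way ANOVA.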

[2] = test system: colorectal carcinoma (HCT-116); assay: In vitro cytotoxicity, MTT assay; format: cell-based; conditions: Homo sapiens, HCT-116, read-out: In vitro cytotoxicity IC50 HCT-116
Summary of the method: as §1

[3] = test system: prostate carcinoma (PC-3); assay: In vitro cytotoxicity, MTT assay; format: cell-based; conditions: Homo sapiens, read-out: In vitro cytotoxicity IC50 PC-3
Summary of the method: as §1

CK2 kinase = CK2 kinase (Homo sapiens, UniProt P68400); assay: CK2 kinase enzyme inhibitory assay; format: biochemical
Sequence of CK2 kinase (P68400 whole entry): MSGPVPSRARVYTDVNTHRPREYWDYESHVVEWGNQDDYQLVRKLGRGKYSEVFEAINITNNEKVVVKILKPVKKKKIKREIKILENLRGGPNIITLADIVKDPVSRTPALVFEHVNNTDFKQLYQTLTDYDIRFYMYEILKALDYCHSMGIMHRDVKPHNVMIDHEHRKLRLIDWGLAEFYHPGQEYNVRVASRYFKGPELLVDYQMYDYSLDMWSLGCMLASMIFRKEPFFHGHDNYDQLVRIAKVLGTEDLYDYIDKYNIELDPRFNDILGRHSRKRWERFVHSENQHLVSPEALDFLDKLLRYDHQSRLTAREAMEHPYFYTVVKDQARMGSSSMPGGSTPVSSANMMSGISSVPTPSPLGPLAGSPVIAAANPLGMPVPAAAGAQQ

[4] = test system: HepG-2, PC-3, and HCT-116 cell lines; assay: In vitro cytotoxicity, MTT assay, stated for the three cell lines together; format: cell-based, human
Summary of the method: as §1

IC50 (CK2 kinase) [µM]	activity against CK2 kinase (in words) (CK2 kinase; compared with 5b)	SMILES	IC50 [1] [µM]	IC50 [2] [µM]	IC50 [3] [µM]	cytotoxicity towards three cell lines (in words) [4]
0.117 ± 0.005	–	COC(=O)[C@H](CC(C)C)NC(=O)COc1ccc2c(C)cc(=O)oc2c1 [Compound 5b, (S)-Methyl-4-methyl-2-{2-[(4-methyl-2-oxo-2H-chromen-7-yl)oxy]acetamido}pentanoate]	42.16 ± 0.3	35.1 ± 2.8	59.7 ± 4.2	–
–	–	COC(=O)[C@@H](NC(=O)COc1ccc2c(C)cc(=O)oc2c1)c1ccccc1 [Compound 5c, (S)-Methyl 2-{2-[(4-methyl-2-oxo-2H-chromen-7-yl)oxy]acetamido}-2-phenylacetate]	154 ± 2.1	124 ± 4.4	174 ± 1.8	–
–	–	Cc1cc(=O)oc2cc(OCC(=O)NCC(=O)NN)ccc12 [Compound 6, N-(2-Hydrazinyl-2-oxoethyl)-2-[(4-methyl-2-oxo-2H-chromen-7-yl)oxy]acetamide]	168 ± 4.4	171 ± 4.2	168 ± 4.3	–
–	–	COC(=O)CNC(=O)CNC(=O)COc1ccc2c(C)cc(=O)oc2c1 [Compound 7a, Methyl 2-{2-[2-[(4-methyl-2-oxo-2H-chromen-7-yl)oxy]acetamido]acetamido}acetate]	174 ± 3.4	137 ± 2.4	172.3 ± 1.4	–
0.461 ± 0.02	less active	COC(=O)[C@@H](NC(=O)CNC(=O)COc1ccc2c(C)cc(=O)oc2c1)c1ccccc1 [Compound 7c, (S)-Methyl2-{2-{2-[(4-methyl-2-oxo-2H-chromen-7-yl)oxy]acetamido}acetamido}-2-phenylacetate]	34.1 ± 4.2	16 ± 4.1	16.1 ± 4.6	–
–	–	COC(=O)[C@@H](CC(C)C)NC(=O)CNC(=O)CNC(=O)COc1ccc2c(C)cc(=O)oc2c1 [Compound 9b, (R)-Methyl4-methyl-2-{2-{2-{2-[(4-methyl-2-oxo-2H-chromen-7-yl)oxy]acetamido}acetamido}acetamido}pentanoate]	298.8 ± 0.3	169.1 ± 0.3	85.5 ± 0.4	relatively weak cytotoxicity
–	–	COc1cccc2c1C(=O)c1c(O)c3c(c(O)c1C2=O)C[C@@](O)(C(=O)CO)C[C@@H]3O[C@H]1C[C@H](N)[C@H](O)[C@H](C)O1 [Doxorubicin, reference compound]	108 ± 0.6	61.01 ± 0.3	57.3 ± 0.6	–
